Source: PMC3220747 (ACS chemical biology, 2011)
Entries after “also recorded” stand apart in the source; their conditions may differ. Read-outs that look alike come from different tables or passages of the source.

How the values were obtained:
[1] = target: uPAR·uPA interaction (suPAR277 and uPAATF) (Homo sapiens, UniProt Q03405); test: Surface plasmon resonance; format: binding; settings: for SPR response with increasing concentration of compound: 5 to 100 μM
Procedure, shortened: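 uPA amino-terminal fragment was amine-coupled to a CM5 chip at about 100 RU. Soluble uPAR (residues 1–277, expressed in Drosophila S2 cells) was injected with or without test compound (5–100 μM final, 5% DMSO) in HBS-EP plus 5% DMSO. Flow was 20 μL min⁻¹, with 180 s association and 90 s dissociation, and 5 mM HCl regeneration. DMSO-only protein controls were interleaved. IC50 was estimated from the plots.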

[2] = target: uPAR·uPA interaction (uPAR binding to uPAATF) (Homo sapiens, UniProt Q03405); test: Microtiter-based ELISA, uPAR binding to immobilized uPAATF; settings: for activity in the ELISA at single concentration: 50 μM; for concentration-dependent inhibition of uPAR binding to uPAATF (ELISA): serial dilutions
Procedure, shortened: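 Microtiter wells coated with uPAATF (purified by SP Sepharose […] exchange). Blocking used a 1:1 mix of Superblock in PBS with 0.04 M NaH₂PO₄/0.3 M NaCl buffer. uPAR binding was tested against serial dilutions of test compound. After incubation and washes, bound uPAR was detected with biotinylated antibody uPA1310 in 1% BSA/PBS for 1–2 h.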

[3] = test system: MDA-MB-231 cells; test: Invasion assay; format: cell-based, human; settings: for number of cells able to invade through the membrane: MDA-MB-231, increasing concentration
Procedure, shortened: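 Insert undersides were coated overnight at 4°C with 30 ng μl⁻¹ fibronectin, and filters were equilibrated 2 h in serum-free medium. Cells serum-starved 4 h were seeded at 5×10⁴ in 0.1% FBS medium with compound in the upper chamber, with 10% FBS medium plus compound or DMSO below. After 16 h at 37°C, 5% CO₂, filters were methanol-fixed and hematoxylin-stained. Invaded cells were counted in ten 200× fields.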

[4] = test system: MDA-MB-231 cells; test: Cytotoxicity / cell proliferation; format: cell-based, human
Procedure, shortened: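 MDA-MB-231 cells were exposed to test compound at the same concentrations and for the same incubation time as the transwell motility assay. MTT was added 2 h before measurement.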

[5] = test system: MDA-MB-231 cells; test: Adhesion assay; format: cell-based, human
Procedure, shortened: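 Wells coated overnight at 4°C with fibronectin (15 ng μl⁻¹) or vitronectin, then blocked 1 h with 0.5% BSA/PBS. Cells were serum-starved 3 h, trypsinized, and held at 2.5×10⁵ cells ml⁻¹ in 0.1% FBS DMEM with test compound or DMSO for 90 min at 37°C. After three PBS washes, remaining adherent cells were quantified by MTT.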

[6] = test system: MDA-MB-231 cells lacking uPAR; test: Invasion assay with siRNA knockdown of uPAR; format: cell-based, human; settings: MDA-MB-231 with siRNA knockdown of uPAR
Procedure, shortened: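 Cells were transfected with uPAR siRNA, control siRNA or transfection reagent alone. After 48 h, knockdown was checked by immunoblot: 20 µg lysate on 12% SDS-PAGE, anti-uPAR probe, actin as loading control. Invasion without or with test compound then used fibronectin-coated transwells, with 0.1% FBS medium above and 10% FBS below, for 16 h at 37°C. Invaded cells were counted.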

[7] = target: T1, uPAR (Homo sapiens, UniProt Q03405); test: Fluorescence polarization; format: binding
[8] = target: uPA binding to uPAR of MDA-MB-231 tumor cells (Homo sapiens, UniProt Q03405); test: Immunofluorescence imaging of cell surface uPA and uPAR; format: cell-based
[9] = test system: MDA-MB-231 cells; test: Wound healing assay; format: cell-based, human; settings: MDA-MB-231, 16 h
Procedure, shortened: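 Confluent MDA-MB-231 monolayers were scratched with a pipette tip, washed, and cultured in complete medium containing test compound. The gap between wound edges was measured in three random regions immediately after wounding and at 16 h.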

[10] = test system: MDA-MB-231 cells; test: Transwell; format: cell-based, human
Procedure, shortened: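 Wells were fibronectin-coated (30 ng μL⁻¹, 4°C overnight). Cells serum-starved 4 h were seeded at 5×10⁴ in 0.1% FBS medium with compound or DMSO in the upper chamber, with 10% FBS RPMI-1640 plus compound or 1% DMSO below, for 8 h at 37°C. Non-migrated cells were scraped off; filters were methanol-fixed 30 min and hematoxylin-stained 1 h. Cells in ten 200× fields were counted and averaged over three independent experiments.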

[11] = target: T1, uPAR; test: Direct binding of IPR-456 to uPAR by FP; settings: 10 μM GFD
[12] = read-out: IC50, inhibition of uPAATF binding to uPAR (ELISA)

uPA binding to uPAR of MDA-MB-231 tumor cells, sequence (Q03405 23-305 limits assumed): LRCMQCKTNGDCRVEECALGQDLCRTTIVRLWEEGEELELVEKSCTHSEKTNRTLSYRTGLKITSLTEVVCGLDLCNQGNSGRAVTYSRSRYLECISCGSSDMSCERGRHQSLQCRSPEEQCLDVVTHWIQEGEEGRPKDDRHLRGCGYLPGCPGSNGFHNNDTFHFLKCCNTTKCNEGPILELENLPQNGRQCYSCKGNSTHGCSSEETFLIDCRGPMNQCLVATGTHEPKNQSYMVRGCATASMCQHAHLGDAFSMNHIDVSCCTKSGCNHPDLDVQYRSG
uPAR·uPA interaction (suPAR277 and uPAATF), sequence (Q03405 23-299): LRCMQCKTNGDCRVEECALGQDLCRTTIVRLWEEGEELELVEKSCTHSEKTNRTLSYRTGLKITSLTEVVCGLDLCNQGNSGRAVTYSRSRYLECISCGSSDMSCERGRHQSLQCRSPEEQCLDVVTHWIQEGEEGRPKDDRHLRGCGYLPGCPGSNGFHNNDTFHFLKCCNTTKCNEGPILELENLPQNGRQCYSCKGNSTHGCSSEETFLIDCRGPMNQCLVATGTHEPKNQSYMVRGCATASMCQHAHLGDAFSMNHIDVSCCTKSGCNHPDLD
uPAR·uPA interaction (uPAR binding to uPAATF), sequence (Q03405 23-299): as above
T1 sequence (Q03405 23-299): as above

Question: Which “IC50 estimated from SPR plots, compared with ELISA” value [1] does the source give for `CC1CC(C)CN(c2cc(NCCC(=O)O)c3c4c(onc24)-c2ccccc2C3=O)C1` (stereo not shown) [IPR-763] here?
Answer: nearly identical to those observed in the ELISA

Question: What about the “SPR response with increasing concentration of compound” value [1] of the same molecule?
Answer: concentration-dependent decrease in the response

Question: And the “activity in the ELISA at single concentration” value [2]?
Answer: strong activity

Question: What about the IC50 [2, 12] of the same molecule?
Answer: 20 µM

Question: What about the “concentration-dependent inhibition of uPAR binding to uPAATF (ELISA)” value (shortened to “concentration-dependent inhibition”) [2] of the same molecule?
Answer: concentration-dependent inhibition

Question: Which results are given for `O=C(O)c1cccc(Nc2cc(N3CCCCCC3)c3noc4c3c2C(=O)c2ccccc2-4)c1` [IPR-803, 3-((3-(Azepan-1-yl)-6-oxo-6H-anthra[1,9-cd]isoxazol-5-yl)amino)benzoic acid]?
Answer: number of cells able to invade through the membrane [3]: concentration-dependent reduction; IC50 [1]: 10 µM; IC50 estimated from SPR plots, compared with ELISA [1]: nearly identical to those observed in the ELISA; SPR response with increasing concentration of compound [1]: concentration-dependent decrease in the response; effect on cell proliferation / cytotoxicity ([4]; MDA-MB-231, increasing concentration): concentration dependent inhibition of MDA-MB-231 cell proliferation; also recorded: some cytotoxicity; IC50 [2]: 10 µM; activity in the ELISA at single concentration [2]: strong activity; concentration-dependent inhibition of uPAR binding to uPAATF (ELISA) [2]: concentration-dependent inhibition

Question: Which “effect on cell adhesion” value ([5]; fibronectin-coated wells) does the source give for `CC1CC(C)CN(c2cc(Nc3ccccc3C(=O)O)c3c4c(onc24)-c2ccccc2C3=O)C1` (stereo not shown) [IPR-456, 2-((3-(3,5-Dimethylpiperidin-1-yl)-6-oxo-6H-anthra[1,9-cd]isoxazol-5-yl)amino)benzoic acid] here?
Answer: no effect on cell adhesion

Question: What about the “effect on cell adhesion” value ([5]; vitronectin-coated wells) of the same molecule?
Answer: no effect on cell adhesion

Question: What about the “effect on invasion of cells lacking uPAR” value [6] of the same molecule?
Answer: no effect on invasion

Question: And the inhibition of invasion ([3]; MDA-MB-231)?
Answer: about 60%

Question: What about the “number of cells able to invade through the membrane” value [3] of the same molecule?
Answer: concentration-dependent reduction

Question: And the Ki [7]?
Answer: 0.14 µM

Question: And the “concentration-dependent displacement of GFD-FAM” value ([7]; 0.78 μM to 100 μM)?
Answer: displace GFD-FAM in a concentration-dependent manner

Question: And the “inhibition / binding in initial FP screen” value ([7]; single concentration of 50 μM)?
Answer: highest inhibition

Question: And the IC50 [8]?
Answer: 8 µM

Question: And the “uPAR immunostaining at the cell surface” value ([8]; MDA-MB-231)?
Answer: no change in the immunostaining pattern of uPAR

Question: What about the “uPA staining at the cell surface” value ([8]; MDA-MB-231, compound added 30 min prior to immunostaining) of the same molecule?
Answer: significant concentration-dependent reduction of uPA staining

Question: And the “effect on migration (wound healing)” value [9]?
Answer: little effect on migration

Question: And the “toxicity within the timeframe of the invasion experiment” value ([4]; MDA-MB-231, 200 μM)?
Answer: minimal toxicity

Question: And the “toxicity within the timeframe of the invasion experiment” value ([4]; MDA-MB-231, up to 100 μM)?
Answer: no toxicity

Question: And the “cytotoxicity in the migration assays” value ([4]; same concentrations and incubation time as migration assays)?
Answer: Neither assay exhibited any cell cytotoxicity

Question: And the “concentration-dependent inhibition” value [2]?
Answer: complete concentration-dependent inhibition

Question: What about the “effect on migration (Boyden chamber)” value [10] of the same molecule?
Answer: blocked migration very weakly

Question: And the “change of polarization with increasing uPAR in the presence of GFD” value [11]?
Answer: no increase in the polarization was detected

Question: `CC1CCN(c2cc(Nc3ccc(C(=O)O)cc3)c3c4c(onc24)-c2ccccc2C3=O)CC1` [IPR-808] was tested. Which “activity in the ELISA at single concentration” value [2] did it give?
Answer: strong activity

Question: And the IC50 [2, 12]?
Answer: 30 µM

Question: What about the “concentration-dependent inhibition” value [2] of the same molecule?
Answer: concentration-dependent inhibition
